Shown are actives, neighbours in structure and some others; about 3.9% of the full set was active somewhere.
HIF activator – HIF pathway transcriptional activation. 300,000 tested, 0.32% active. activation, % at 7.5 µM (by protocol). U2OS HRE-luciferase reporter, luminescence; normalized: DMSO 0%, desferrioxamine 100%. AID 1910;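 active = mean activation of at least 10% of the iron chelator positive control signal, with at least half of replicates also reaching 10%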
GAA850 FXN act – increases GAA850 frataxin promoter reporter activity; HEK293 lucGAA850 FXN promoter luciferase reporter, 24 h; percent of 10 µM SAHA response; activation, % at 6 µM; 360,000 tested, 0.56% active; AID 540364;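 active = activation above the average of all compounds screened plus 3 SD, cutoff fixed separately per campaign, cut at about 7.5% in these data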;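 also: 0% = DMSO wells and 100% = 10 µM SAHA wells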
SR-BI DiI inh – mouse SR-BI HDL lipid transfer inhibition; ldlA[mSR-BI] CHO cells, DiI-HDL uptake fluorescence, 3 h; inhibition, % at 12.5 µM; 320,000 tested, 0.96% active; AID 488896;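 active = mean replicate inhibition of at least 70% and a set share of replicates each scoring 70 or more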;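 also: 0% = median of neutral control wells and 100% = median of positive control wells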
ABCB6 inh MLPCN – inhibitors of human ABC transporter ABCB6. Q9NP58. K562-ABCB6 porphyrin accumulation, flow cytometry, 1 h; stronger effect = lower value. fluorescence ratio to DMSO, % at 10 µM. 360,000 tested, 0.19% active;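 active = fluorescence ratio to DMSO below 75%, the collection mean minus 3 SD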;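 also: signal is porphyrin accumulated inside mitochondria; 100% equals median channel fluorescence of DMSO control wells; lower ratio means ABCB6 inhibition with less porphyrin fluorescence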
AHR act – activators of human aryl hydrocarbon receptor. P35869. 320,000 tested, 2.5% active. AHR-responsive luciferase reporter cells, luminescence. activation, % at 5 µM; in the data active = activation above about 47%;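 also: 0% = vehicle wells and 100% = reference agonist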
Target sequence (P35869 whole entry, looked up): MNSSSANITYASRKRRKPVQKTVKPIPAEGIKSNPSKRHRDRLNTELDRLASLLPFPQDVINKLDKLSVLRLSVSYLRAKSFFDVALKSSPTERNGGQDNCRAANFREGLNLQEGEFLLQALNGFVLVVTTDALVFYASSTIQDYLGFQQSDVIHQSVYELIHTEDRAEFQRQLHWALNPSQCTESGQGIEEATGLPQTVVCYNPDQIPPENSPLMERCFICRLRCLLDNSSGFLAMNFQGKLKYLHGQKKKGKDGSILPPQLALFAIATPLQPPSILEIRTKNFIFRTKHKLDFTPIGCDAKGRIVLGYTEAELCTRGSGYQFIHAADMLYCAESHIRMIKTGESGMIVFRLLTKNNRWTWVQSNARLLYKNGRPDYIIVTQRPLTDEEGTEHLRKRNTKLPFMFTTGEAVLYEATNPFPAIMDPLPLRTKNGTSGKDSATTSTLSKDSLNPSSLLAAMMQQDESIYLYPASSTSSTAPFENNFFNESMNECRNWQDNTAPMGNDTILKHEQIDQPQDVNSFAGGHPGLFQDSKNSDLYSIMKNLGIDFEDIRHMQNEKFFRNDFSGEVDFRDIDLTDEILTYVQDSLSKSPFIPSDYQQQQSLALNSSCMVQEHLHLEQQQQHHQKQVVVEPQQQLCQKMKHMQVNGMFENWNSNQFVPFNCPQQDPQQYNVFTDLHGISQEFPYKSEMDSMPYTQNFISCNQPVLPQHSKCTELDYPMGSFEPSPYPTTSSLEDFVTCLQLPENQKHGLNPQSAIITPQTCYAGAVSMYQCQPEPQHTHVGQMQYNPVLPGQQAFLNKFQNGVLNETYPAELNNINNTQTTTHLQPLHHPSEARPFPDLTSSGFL
SR-BI DiI-HDL act – SR-BI HDL lipid transfer activation; activation, % at 12.5 µM; CHO ldlA[mSR-BI] cells, DiI-HDL uptake fluorescence, 3 h; 100 = double the neutral-control signal; 320,000 tested, 0.096% active;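 active = mean replicate activation of at least 60% and every replicate at or above 60%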;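 also: 0% = median plate neutral-control signal and 100% = twice that signal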
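Assay system: LDL receptor-deficient CHO ldlA cells overexpressing murine SR-BI / Medium: BSA-supplemented, HEPES-buffered Ham's F12, pH 7.4 / Probe or stimulus: DiI-labelled HDL at 10 µg/mL final / Timing: compound with DiI-HDL co-incubation, 3 h at 37 °C / Technique: bottom-read cell fluorescence after medium removal, ex 550/em 595 nm / Measure: HDL uptake via cellular fluorescence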
* marks the source's active call; other numbers are inactive results; x = not tested or not shown.

SMILES | HIF activator | GAA850 FXN act | SR-BI DiI inh | ABCB6 inh MLPCN | AHR act | SR-BI DiI-HDL act
COC(=O)c1[nH]c2ccccc2c1NC(=O)c1ccccc1F | 0.0 | 1.3 | x | 103.0 | 11.7 | x
COc1cccc(-c2nc(NC3CCCC3)c3ccccc3n2)c1O | -0.1 | 3.5 | 82.5* | 104.0 | 17.9 | -82.5
Cc1nnc(SCC(=O)Nc2cc(-c3cc(C)c(C)cc3C)nn2-c2ccccc2)s1 | -0.2 | 4.0 | 30.5 | 104.0 | 104.3* | -30.5
CC1(C)CC(=O)c2c(O)cc(OCC(=O)N3CCN(c4ccc(F)cc4)CC3)cc2O1 | -0.2 | 1.6 | 79.7* | 92.0 | 1.6 | -79.7
CS(=O)(=O)c1ccc(C(=O)OCc2nnc(-c3ccc(Cl)cc3)o2)cc1[N+](=O)[O-] | 1.1 | 13.8* | -1.5 | 99.0 | 2.9 | 1.5
CCOC(=S)SCC(=O)N1CCc2cc(OC)ccc2C1C1C(=O)CCCC1=O (configuration not stated) | 1.2 | -2.2 | -24.5 | 100.0 | 8.7 | 24.5
FC(F)(F)c1cc(C(F)(F)F)n2nc(-c3sccc3-n3cccc3)cc2n1 | -0.3 | -0.6 | -0.1 | 100.0 | 10.3 | 0.1
COc1ccc(NC(=O)CC2C(=O)Nc3ccccc3N2CC(=O)N2CCCC2)cc1 (configuration not stated) | x | -0.5 | 5.2 | 96.0 | 73.5* | -5.2
Cc1cc(/C=N/NC(=O)c2cccc([N+](=O)[O-])c2)c(C)n1-c1ccccc1 | 0.0 | 5.1 | 79.7* | 102.0 | 30.0 | -79.7
Cc1ncc(CO)c(/C=N/NC(=S)Nc2ccc(Cl)c(Cl)c2)c1O | 0.3 | 0.4 | -8.6 | 93.0 | 25.4 | 8.6
Cc1cnc(NC(=O)c2cc3c(C)nn(-c4ccccc4)c3s2)s1 | -0.2 | 3.1 | 76.3* | 91.0 | 60.7* | -76.3
CCN(CC)S(=O)(=O)c1ccc(N/N=C(\C)c2ccncc2)nc1 | -0.7 | 3.0 | x | 92.0 | 2.0 | x
Cc1ccc(NC(=O)C(=Cc2ccc(C(=O)O)cc2)C(=O)Nc2ccc(C)cc2C)c(C)c1 | -1.7 | -9.6 | x | 98.0 | -0.4 | x
CC(C)NC(=S)NC(=O)/C=C/c1ccc(F)cc1 | 0.4 | -1.0 | -8.3 | 96.0 | 11.1 | 8.3
COC(=O)Nc1ccc2c(c1)ncn2C1CCCCC1 | 0.6 | 3.1 | -9.7 | 88.0 | 66.2* | 9.7
COc1cc(/C=N/NC(=O)c2cccc(NC(=O)c3ccccc3C)c2)ccc1O | 0.5 | 1.1 | x | 99.0 | 14.5 | x
COc1ccc(NC(=O)c2ccco2)cc1NC(=O)c1ccccc1 | -7.7 | -1.3 | 17.0 | 96.0 | x | -17.0
COc1ccc(CNc2nc3ccccc3n2C)c(OC)c1 | 4.3 | 2.7 | -6.3 | 97.0 | 26.1 | 6.3
COc1ccc(C(=O)C2CCN(C(=S)NCCc3ccc(OC)c(OC)c3)CC2)cc1 | -0.4 | -1.4 | 67.0 | 96.0 | 1.0 | -67.0
CCN(CC)C(=O)Cn1cc(C(=O)C(=O)Nc2ccc3c(c2)OCCO3)c2ccccc21 | 2.6 | 3.9 | 77.0* | 100.0 | 12.5 | -76.9
CCCCCN(C(=O)COC(=O)CSc1ccc([N+](=O)[O-])cc1)c1c(N)n(CCCC)c(=O)[nH]c1=O | 0.1 | 2.6 | 34.1 | 96.0 | 1.3 | -34.1
COC(=O)c1ccccc1-c1c2ccc(=N)cc-2oc2cc(N)ccc12 | x | -2.3 | 76.6* | x | 0.7 | -76.6
O=C(CN1CCCc2ccccc21)N/N=C/c1ccc(O)cc1O | 2.6 | -4.2 | -24.1 | 96.0 | 53.5* | 24.1
Cc1ccc(S(=O)(=O)c2nc(-c3ccccc3Cl)oc2N(C)C)cc1 | 55.6* | -0.9 | 36.6 | 104.0 | 1.1 | -36.6
COc1ccc2nc(C)cc(Nc3ccccc3OC)c2c1 | x | 0.6 | x | 98.0 | x | x
SMILES | HIF activator | GAA850 FXN act | SR-BI DiI inh | ABCB6 inh MLPCN | AHR act | SR-BI DiI-HDL act
COc1cc(C(=O)Nc2ccc3c(c2)CCCN3C(=O)c2ccco2)c([N+](=O)[O-])cc1OC | -0.6 | -0.6 | 76.0* | 95.0 | 1.6 | -76.0
O=C(N/N=C/c1ccncc1)c1cccc(NC(=O)c2ccc(Cl)cc2)c1 | -0.1 | -0.3 | 62.4 | 97.0 | 0.7 | -62.4
COc1cc2c(cc1OC)C(c1cccs1)CC(=O)N2 (configuration not stated) | 0.0 | 0.4 | 6.5 | 101.0 | 1.8 | -6.5
CC(C)n1c(-c2ccc(N(C)C)cc2)nc2ccccc21 | x | 4.2 | 87.6* | 100.0 | 19.1 | -87.6
O=C(c1ccccc1)c1c2c(cc3sc4ccccc4[n+]13)-c1cccc3cccc-2c13 | x | -10.0 | 4.0 | 404.0 | 54.2* | -4.0
COc1ccccc1C(=O)N/N=C(\C)c1cccnc1 | 0.2 | 2.8 | x | 98.0 | 58.5* | x
CC(C)Cn1c(/C=N/Nc2nc3ccccc3[nH]2)nc2ccccc21 | 23.4* | 3.7 | 7.4 | 81.0 | x | -7.4
